From ChEMBL document CHEMBL4308835, “Fluorine-Substituted Pyrrolo[2,3- d]Pyrimidine Analogues with Tumor Targeting via Cellular Uptake by Folate Receptor α and the Proton-Coupled Folate Transporter and Inhibition of de Novo Purine Nucleotide Biosynthesis” (J Med Chem, 2018)
The source made the active and inactive calls. The rule behind the calls is not given here.

Tests used:
[1] = Antiproliferative activity in Chinese hamster R2 cells deficient in RFC, PCFT, and FRalpha assessed as reduction in cell growth after 96 hrs by Cell-Titer Blue assay; format: cell-based; conditions: Cricetulus griseus, R2, 96 h
[2] = biological target: T1, Reduced folate transporter (Homo sapiens) (UniProt P41440); test: Inhibition of human RFC2 expressed in human HeLa R1-11 cells assessed as reduction in [3H]MTX uptake at pH 7.2 at 10 uM measured over 2 mins relative to control; format: cell-based
T1 sequence (whole entry): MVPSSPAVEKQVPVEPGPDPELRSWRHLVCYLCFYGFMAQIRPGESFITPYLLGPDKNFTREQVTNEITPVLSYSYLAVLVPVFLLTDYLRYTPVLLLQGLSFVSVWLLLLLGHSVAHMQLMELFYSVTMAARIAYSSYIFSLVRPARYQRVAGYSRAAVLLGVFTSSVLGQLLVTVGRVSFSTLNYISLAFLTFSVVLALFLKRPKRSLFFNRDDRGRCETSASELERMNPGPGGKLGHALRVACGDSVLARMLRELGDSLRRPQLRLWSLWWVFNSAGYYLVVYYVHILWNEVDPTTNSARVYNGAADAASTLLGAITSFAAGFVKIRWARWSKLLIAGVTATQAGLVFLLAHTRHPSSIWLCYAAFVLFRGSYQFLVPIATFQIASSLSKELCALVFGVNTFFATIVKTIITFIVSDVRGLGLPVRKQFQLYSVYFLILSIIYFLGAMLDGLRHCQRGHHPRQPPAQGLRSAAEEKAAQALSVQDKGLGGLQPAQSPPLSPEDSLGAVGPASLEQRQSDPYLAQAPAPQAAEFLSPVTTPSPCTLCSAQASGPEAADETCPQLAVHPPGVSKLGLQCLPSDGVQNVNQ

[3] = biological target: T2, Proton-coupled folate transporter (Homo sapiens) (UniProt Q96NT5); test: Inhibition of human PCFT expressed in Chinese hamster R2/PCFT4 cells assessed as reduction in [3H]MTX uptake at pH 5.5 at 1 to 10 uM measured over 2 mins; format: cell-based
T2 sequence (whole entry): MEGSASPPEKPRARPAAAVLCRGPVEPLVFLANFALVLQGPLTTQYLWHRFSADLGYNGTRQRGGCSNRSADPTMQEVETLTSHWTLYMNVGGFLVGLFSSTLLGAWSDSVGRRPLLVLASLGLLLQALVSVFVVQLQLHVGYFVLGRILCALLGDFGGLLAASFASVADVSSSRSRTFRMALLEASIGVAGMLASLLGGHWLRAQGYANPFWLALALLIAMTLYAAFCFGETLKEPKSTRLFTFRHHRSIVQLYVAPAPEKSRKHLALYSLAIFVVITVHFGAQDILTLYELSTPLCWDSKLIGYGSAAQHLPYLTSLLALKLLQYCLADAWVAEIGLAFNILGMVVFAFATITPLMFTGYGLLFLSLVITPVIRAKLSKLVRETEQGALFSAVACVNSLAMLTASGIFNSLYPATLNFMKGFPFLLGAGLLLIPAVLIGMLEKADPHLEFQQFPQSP

IGROV-1 [4] = test: Anticlonogenic activity against human IGROV1 cells incubated for 24 hrs followed by compound wash out and measured after 10 days by methylene blue staining-based assay; format: functional, cell-based
Summary of the method: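 IGROV1 cells plated in folate-free RPMI 1640 (pH 7.2), 10% dialyzed FBS, 25 nM LCV. After 24 h adherence, exposed to drug (0–20 μM) for 24 h at pH 6.8 (25 mM PIPES/25 mM HEPES). Washed, then grown drug-free at pH 7.2 (100 mM HEPES) with 25 nM LCV for up to 10 days at 37 °C. Colonies stained with methylene blue and counted electronically. Values normalized to vehicle controls. Triplicate experiments.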

IGROV-1 [5] = test: Antiproliferative activity against FRalpha […] human IGROV1 KD10 cells after 96 hrs by Cell-Titer Blue assay; format: functional, cell-based; conditions: IGROV-1, 96 h
IGROV-1 [6] = test: Antiproliferative activity against human IGROV1 cells harboring non targeted control shRNA sequence after 96 hrs by Cell-Titer Blue assay; format: functional, cell-based; conditions: IGROV-1, 96 h
A2780 = test: Antiproliferative activity against human A2780 cells after 96 hrs by Cell-Titer Blue assay; format: functional, cell-based; conditions: A2780, 96 h
IGROV-1 [7] = test: Antiproliferative activity against wild type human IGROV1 cells after 96 hrs by Cell-Titer Blue assay; format: functional, cell-based; conditions: IGROV-1, 96 h
IGROV-1 [8] = test: Antitumor activity against human IGROV1 cells xenografted in NCR SCID mouse assessed as median tumor burden at 32 mg/kg, iv treated once daily for 4 days per week for 3 weeks starting from 3 days post implantation and measured at day 60 post last dose (reference value: 108 mg); format: functional
Summary of the method: (§1)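 Female ICR SCID mice (10 weeks, ~20 g) kept on folate-deficient diet ad libitum for 14 d before bilateral subcutaneous IGROV1 implantation; a control cohort was fed standard folate-replete chow. 5 mice/group, nonselectively randomized. […] Tumors measured twice weekly, body weights daily. T/C from median tumor burdens.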

IGROV-1 [9] = test: Antitumor activity against human IGROV1 cells xenografted in NCR SCID mouse assessed as time for tumor growth delay at 95 mg/kg, iv treated once daily for 4 days per week for 4 weeks starting from 3 days post implantation; format: functional; conditions: in the assay text read “32 mg/kg” for “95 mg/kg”
Summary of the method: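 Female ICR SCID mice, 10 weeks old, kept on a folate-deficient diet for 14 days before bilateral subcutaneous IGROV1 implants; a control cohort was fed folate-replete chow. Randomized at 5 mice/group. […] Tumors measured twice weekly; body weights recorded daily.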

[10] = Toxicity in NCR SCID mouse xenografted with human IGROV1 cells at 32 mg/kg, iv treated once daily for 4 days per week for 3 weeks starting from 3 days post implantation; format: organism-based; conditions: in vivo
Summary of the method: (§2)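 Female ICR SCID mice on a folate-deficient diet for 14 days before bilateral subcutaneous IGROV1 implants. Randomized at 5 mice/group. […] Body weights recorded daily; tumors measured twice weekly.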

[11] = Toxicity in NCR SCID mouse xenografted with human IGROV1 cells assessed as weight loss median nadir at 32 mg/kg, iv treated once daily for 4 days per week for 3 weeks starting from 3 days post implantation and measured at day 14 post last dose relative to control; format: organism-based; conditions: in vivo; summary of the method: as §1
[12] = Toxicity in NCR SCID mouse xenografted with human IGROV1 cells assessed as weight loss median nadir at 32 mg/kg, iv treated once daily for 4 days per week for 3 weeks starting from 3 days post implantation and measured at day 18 post last dose relative to control; format: organism-based; conditions: in vivo; summary of the method: as §2
[13] = biological target: T1, Reduced folate transporter (Homo sapiens); test: Inhibition of human RFC2 expressed in human HeLa R1-11 cells assessed as reduction in [3H]MTX uptake at pH 7.2 at 1 uM measured over 2 mins relative to control; format: cell-based
[14] = Toxicity in NCR SCID mouse xenografted with human IGROV1 cells assessed as weight loss median nadir at 32 mg/kg, iv treated once daily for 4 days per week for 4 weeks starting from 3 days post implantation and measured after conclusion of therapy; format: organism-based; conditions: in vivo

Nc1nc2[nH]c(CCCc3ccc(C(=O)N[C@@H](CCC(=O)O)C(=O)O)s3)cc2c(=O)[nH]1
IC50 [1]: 355 nM
inhibition [2]: inactive
inhibition [3]: Active
IC50 (IGROV-1 [4]): 270 nM
IC50 (IGROV-1 [5]): 74.6 nM
IC50 (IGROV-1 [6]): 10.1 nM
IC50 (A2780): 27.4 nM
IC50 (IGROV-1 [7]): 16.7 nM
Activity (IGROV-1 [8]): 108 mg
Time (IGROV-1 [9]): 35 days
Activity [10]: Non-Toxic
Activity [11]: 15.7%
Activity [12]: 12.1%
inhibition [13]: inactive
Activity [14]: Non-Toxic
